From ChEMBL document CHEMBL4513216, “Probing the Open Global Health Chemical Diversity Library for Multistage-Active Starting Points for Next-Generation Antimalarials” (ACS Infect Dis, 2020) come the findings set out here.

This series is described as follows: Toxicity liver stage against HepG2, at 10uM. The format is cell-based. The arrangement: test concentration 10 uM, cell line HepG2-A16-CD81EGFP. The conditions noted are these: human, HepG2-A16-CD81EGFP cells; read-out: INHIBITION
An outline of the steps:
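Uninfected HepG2-A16-CD81EGFP cells, 3 × 10^3 per well, 1536-well, plated on prespotted compound at 10 μM final, parasite-free screening media added to match infected plates; puromycin 10 μM positive, DMSO 0.5% negative; run in parallel with 48 h PbLuc assay at 37 °C, 5% CO2; viability by CellTiter-Glo luminescence, normalized to controls.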

Regarding `Cc1ccc2cc(CNCCCO)c(=O)[nH]c2c1`, the cytotoxicity at 10 µM worked out at 0.127%. `CCN(CCc1nccs1)C(=O)c1sccc1C`: the cytotoxicity at 10 µM was -0.682%. Regarding `COC(=O)CCC(=O)N1CCc2nc(C(=O)N(C)C)sc2CC1`, the cytotoxicity at 10 µM came to 18.7%. Consider `O=C1CC(NS(=O)(=O)NCc2ccccc2)CN1c1ccccc1Cl` (centres undefined), for which the cytotoxicity at 10 µM is -5.68%. For the compound `CC(C)c1cc(C(=O)N2CCC3(CC2)c2ccccc2[C@@H](N)[C@@H]3O)cs1`, the cytotoxicity at 10 µM is -7.34%.

Turning to `CC(=O)N[C@@H]1CN(Cc2ccccc2C#N)C[C@H]1c1ccc(C)cc1`, the cytotoxicity at 10 µM was -4.27%. In the case of `O=C(NCCNc1cnccn1)N1CCN(c2nccs2)CC1`, the cytotoxicity at 10 µM was -0.84%.

Consider `Cc1cc(N2CCCN(c3ccnc(C)c3)CC2)ccn1`, for which the cytotoxicity at 10 µM was -0.943%. With `Cc1cccc(C)c1OC1CN(C(=O)C2CC(=O)N(C(C)(C)C)C2)C1` (centres undefined), the cytotoxicity at 10 µM was found to be 0.213%. For the compound `Cc1nc(C)n(CC2CCCN2Cc2cn3c(C)cccc3n2)n1` (centres undefined), the cytotoxicity at 10 µM came to 2.02%. As for `CN(C)Cc1cn(-c2ccccc2C(=O)NCCC2CCCN2C)cn1` (centres undefined), the cytotoxicity at 10 µM turned out to be 4.08%.

`CN(C)C(=O)COc1ccccc1CN1CCCC2(C1)CN(C)C(=O)O2` (centres undefined): the cytotoxicity at 10 µM was 0.224%.

For the compound `Cc1cccc(-n2cc3[nH]c(=O)[nH]n3c2=O)c1`, the cytotoxicity at 10 µM was 2.48%.

Consider `Cc1cc(C)c(CNc2ncnc3c2cnn3C)c(=O)[nH]1`, for which the cytotoxicity at 10 µM came to 8.63%.

Consider `Cc1ccc(C(=O)N2C[C@@H]3CN(c4ncccn4)C[C@@H]3C2)cc1`, for which the cytotoxicity at 10 µM is 9.34%. Take `COc1cc(NC(=O)N2CCCC2c2ccco2)cc(OC)c1` (centres undefined): the cytotoxicity at 10 µM turned out to be 4.65%. Next, `CN1CCCN(C(=O)c2cc(-c3cc[nH]n3)n3ccccc23)CC1`: 11%. Next, `O=C(Nc1ccccc1)c1ccc(NCc2ccccc2CO)nn1`: 4.34%.

As for `CN(CCCOc1ccccc1Cl)C(=O)CN1C(=O)CCNC1=O`, the cytotoxicity at 10 µM is -1.97%.

As for `Cc1cnn(CC2CCCN2C(=O)c2csc(C3CC3)n2)c1` (centres undefined), the cytotoxicity at 10 µM is -17.8%.

With `Cc1cc(N2CCC(O)(CN(C)C)C2)c2cc3c(cc2n1)OCO3` (centres undefined), the cytotoxicity at 10 µM is 45.4%. For `CCC(CC)C(O)CNC(=O)Nc1cccc(-c2nccn2C)c1` (centres undefined), the cytotoxicity at 10 µM is -1.39%. Next, `O=C(c1ccnnc1)N1CCC2(CC1)CN(c1ccccn1)CCO2`: -81.5%; `c1cc(CNCc2ccc3c(c2)CCO3)cc(N2CCOCC2)n1`: 11.1%.

`O=S(=O)(Nc1cnc(N2CCOCC2)nc1)c1ccc(C(F)(F)F)cc1`: the cytotoxicity at 10 µM is -2.73%. For `Cn1cnc2c1CCN(Cc1csc(-c3ccccc3F)n1)C2`, the cytotoxicity at 10 µM was -4.25%.

Consider `Cc1nn(C)c(N(C)C)c1CNCc1ccnn1C`, for which the cytotoxicity at 10 µM is -3.35%.

Regarding `CCn1c(C)nnc1CN(C)C1CCN(CCc2cccs2)C1` (centres undefined), the cytotoxicity at 10 µM was -7.12%.

On to `CCC(C)C(=O)NCc1c(C)nn(C)c1N1CCCN(C)CC1` (centres undefined), for which the cytotoxicity at 10 µM came out at 4.24%. `CCNC(=O)N1CC[C@@H](CC(=O)O)[C@@H](CC2=NCCc3ccccc32)C1`: the cytotoxicity at 10 µM worked out at 2.7%. On to `c1coc(-c2noc(CN3CCCC(Cn4cncn4)C3)n2)c1` (centres undefined), for which the cytotoxicity at 10 µM was -7.23%. In the case of `COC(=O)c1ccoc1COC(=O)CCc1ccc(OC)c(OC)c1`, the cytotoxicity at 10 µM came to 5.27%.

Take `CCOCCN1CCC(c2cnccn2)CC1`: the cytotoxicity at 10 µM turned out to be 5.8%. Next, `Cc1cccc(CN2CCC3(CCC(CC(=O)N(C)C)CC3)CC2)n1`: -113%; `O=C(O)[C@@H]1CN(Cc2ccc(-c3cc[nH]n3)s2)C[C@H]1C1CC1`: 5.13%; `CC(C)c1cccc(-n2cc(O)c(C(=O)O)n2)c1`: -4.49%.

For the compound `CN(C)c1ncccc1CNC(=O)NCc1cccs1`, the cytotoxicity at 10 µM was -4.87%. `CCNC(=O)NC(C)(C)C(=O)NCCc1csc2ccccc12`: the cytotoxicity at 10 µM is -15.5%. `CCN1CCCc2cc(CN3CCc4c(nc(C)[nH]c4=O)C3)ccc21`: the cytotoxicity at 10 µM was -1.02%.
